PglD inh: blocks C. jejuni PglD acetyltransferase activity. purified PglD enzyme, DTNB colorimetric CoA detection. inhibition, % at 12.5 µM. 360,000 compounds, 0.098% hits; in the data active = inhibition above about 16%, passing the limit was not always enough
SR-BI HDL uptake: mouse SR-BI HDL lipid transfer inhibition; Q61009; ldlA[mSR-BI] CHO cells, DiI-HDL uptake fluorescence, 3 h; inhibition, % at 12.5 µM; 320,000 compounds, 0.96% hits; AID 488896;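 active = mean replicate inhibition of at least 70% and a set share of replicates each scoring 70 or more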;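 note: 0% = median of neutral control wells and 100% = median of positive control wells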
Target sequence (Q61009 whole entry, looked up): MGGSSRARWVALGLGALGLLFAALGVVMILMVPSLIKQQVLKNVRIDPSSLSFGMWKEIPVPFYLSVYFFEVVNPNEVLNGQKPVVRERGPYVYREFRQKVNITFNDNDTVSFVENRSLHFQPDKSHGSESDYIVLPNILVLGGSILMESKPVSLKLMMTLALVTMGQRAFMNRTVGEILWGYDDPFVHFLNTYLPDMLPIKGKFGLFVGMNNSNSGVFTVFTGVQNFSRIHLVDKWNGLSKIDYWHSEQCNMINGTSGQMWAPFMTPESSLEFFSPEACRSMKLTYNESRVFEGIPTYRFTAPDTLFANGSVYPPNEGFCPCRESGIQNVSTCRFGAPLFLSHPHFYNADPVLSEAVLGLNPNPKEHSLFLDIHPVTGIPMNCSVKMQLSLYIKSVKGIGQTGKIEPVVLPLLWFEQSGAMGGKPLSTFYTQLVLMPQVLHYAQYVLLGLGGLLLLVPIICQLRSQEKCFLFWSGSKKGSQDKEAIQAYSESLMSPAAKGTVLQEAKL
Glyco luc inh: blocks N-linked glycosylation in D54 reporter cells; D54 ERlucT glycosylation luciferase reporter, 24 h; percent of 100 nM tunicamycin response; reporter increase, % at 12.5 µM; 360,000 compounds, 0.23% hits; AID 588692;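 active = mean luciferase reporter signal, scaled so untreated is 0 and the glycosylation-blocking control 100, at or above a set limit in every replicate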;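 note: luciferase carries N-glycosylation sites so blocking glycosylation raises the light; 0% = median of neutral control wells and 100% = median of 100 nM tunicamycin wells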
SR-BI uptake up: SR-BI HDL lipid transfer activation. 320,000 compounds, 0.096% hits. CHO ldlA[mSR-BI] cells, DiI-HDL uptake fluorescence, 3 h; 100 = double the neutral-control signal. activation, % at 12.5 µM;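 active = mean replicate activation of at least 60% and every replicate at or above 60%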;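 note: 0% = median plate neutral-control signal and 100% = twice that signal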
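Assay system: CHO ldlA[mSR-BI] cells, LDL receptor-null, SR-BI overexpressing; medium: Ham's F12 with 0.5% BSA, HEPES 25 mM, pH 7.4; also added: DiI-HDL 10 µg/mL; timing: 3 h uptake period with compound, 37 °C; signal: DiI fluorescence, bottom read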
Env fusion inh: HIV envelope-mediated fusion inhibition; 360,000 compounds, 1.1% hits; inhibition, % at 12.3 µM; HeLa-JRFL Env/CEM21 cell fusion, luciferase; AID 651610;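 active = mean replicate inhibition score of at least 50 and every replicate individually at or above 50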;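 note: 0% = plate neutral controls and 100% = maraviroc near 300 nM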
Rtt109 Vps75: inhibitors of Candida albicans Rtt109/Vps75 histone acetyltransferase; purified Rtt109/Vps75, ThioGlo CoA-SH fluorescence, 4 h; inhibition, % at 34.9 µM; 330,000 compounds, 0.16% hits; AID 540336;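 active = inhibition of at least 50% in every replicate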
Numbers without * were called inactive; ? = inconclusive; nt = no result given; [ ] = remark or other dose. A selection: hits, their analogues and other compounds. The true share with any hit is near 1.9%.

SMILES	PglD inh	SR-BI HDL uptake	Glyco luc inh	SR-BI uptake up	Env fusion inh	Rtt109 Vps75
COc1cc(/C=C/C2=NNC(=O)CC2)cc(OC)c1OC	6	6	5	-6	73*	2
COc1cc(C(=O)N=c2sc3ccccc3n2C)cc(OC)c1OC	nt	?	3	-72	-3	-5
CN(C)C(=O)C[C@H]1C[C@@H]2c3cc(NC(=O)c4ccc5c(c4)OCO5)ccc3O[C@@H]2[C@@H](CO)O1	0	nt	nt	nt	nt	nt
C[C@@H]1CN([C@H](C)CO)C(=O)Cc2cc(NS(=O)(=O)c3ccc(Cl)cc3)ccc2O[C@H]1CN(C)Cc1ccc(Cl)c(Cl)c1	-3	nt	nt	nt	5[16.7 µM]	nt
C[C@H](CO)N1C[C@H](C)[C@H](CN(C)C(=O)Nc2ccc(F)cc2)Oc2ccc(NC(=O)CCC(F)(F)F)cc2C1=O	3	nt	nt	nt	nt	nt
C[C@@H]1CN([C@H](C)CO)C(=O)c2cc(NC(=O)Cc3cn(C)c4ccccc34)ccc2O[C@H]1CN(C)C(=O)NC1CCCCC1	-4	nt	nt	nt	-7[16.7 µM]	nt
COc1ccc(-c2nnn(CC(=O)N(Cc3cccs3)C(C)C(=O)NC3CCCC3)n2)cc1OC (stereo not given)	-1	26	3	-26	78*	27
COc1ccc(OC)c(NC(=O)C(C)OC(=O)c2cc3ccccc3[nH]2)c1 (stereo not given)	-2	28	-4	-28	58*	1
C[C@@H]1CN([C@H](C)CO)C(=O)c2cc(NC(=O)C3CCCCC3)ccc2O[C@@H](C)CCCCO[C@H]1CN(C)Cc1ccc(C(=O)O)cc1	1	nt	nt	nt	-1[16.7 µM]	nt
O=C(O)c1cccc(N/N=C/c2sc(N3CCOCC3)nc2-c2ccccc2)c1	nt	6	12	-6	nt	23
CCOC(CNC(=O)c1cc2c(=O)n(CC)c3ccccc3c2s1)OCC	7	82*	2	-82	-4	-3
Cc1ccc2[nH]c3c(N4CCN(Cc5ccccc5)CC4)ncnc3c2c1	-7	-6	-5	6	97*	15
C[C@@H]1CN([C@@H](C)CO)C(=O)c2cccc(NC(=O)Nc3ccc(C(F)(F)F)cc3)c2O[C@H]1CN(C)Cc1ccc(Oc2ccccc2)cc1	1	nt	nt	nt	69*[16.7 µM]	nt
c1csc(-c2csc3ncnc(NCCCN4CCOCC4)c23)c1	6	-18	-4	18	68*	-4
Cc1ccc(-c2sc(C(=O)NN)c(C)c2C#N)cc1	nt	92*	-1	-92	-3	-7
C[C@@H]1CN([C@@H](C)CO)C(=O)Cc2cc(NC(=O)Nc3ccc(F)cc3)ccc2O[C@@H]1CN(C)Cc1ccc(C(F)(F)F)cc1	nt	nt	nt	nt	41[16.7 µM]	nt
CCCNC(=S)Nc1cc2oc3ccccc3c2cc1OC	nt	89*	0	-89	-14	-3
Cc1ccc(-c2nc(NC(=O)c3nn(C)cc3[N+](=O)[O-])sc2C)cc1	-3	52	-21	-52	nt	9
CC(C(=O)c1ccc(-c2ccccc2)cc1)[n+]1ccccc1 (stereo not given)	-8	-23	1	23	46*	nt
CCOc1ccc(OCCC(=O)N(CCC2=CCCCC2)c2c(N)n(Cc3ccccc3)c(=O)[nH]c2=O)cc1	1	44	-1	-44	-14	1
Cc1ccc(SCc2cc(=O)[nH]c(/N=C(\N)Nc3ccccc3Sc3ccccc3)n2)cc1	nt	13	1	-13	8	-1
COc1ccc(N(C(=O)CCl)C(C(=O)NC2CCCCC2)c2cccnc2)cc1 (stereo not given)	nt	3	21	-3	51*	-8
Cc1ccccc1Cn1c(C(=O)OC(C)C)cc2c1ccn2C	-7	-9	-3	9	54*	-5
COc1ccc(NC(=O)C2(C)CCN2Cc2ccc(SC)cc2)cc1OC (stereo not given)	1	nt	0	nt	36	nt
CCN(Cc1ccc(OC)c(F)c1)C(C)C(=O)Nc1ccc(S(=O)(=O)N2CCCC2)cc1 (stereo not given)	nt	28	-3	-28	57*	5
SMILES	PglD inh	SR-BI HDL uptake	Glyco luc inh	SR-BI uptake up	Env fusion inh	Rtt109 Vps75
COc1ccc(NC(=O)N(C)C[C@H]2Oc3ccc(NC(=O)CCCN(C)C)cc3C(=O)N([C@H](C)CO)C[C@H]2C)cc1	-1	nt	nt	nt	nt	nt
CCCCn1c(Oc2ccc(C(=O)OC)cc2)nc2c1c(=O)n(C)c(=O)n2C	1	92*	-1	-92	nt	nt
O=C(C[C@H]1CC[C@@H]2[C@H](COC[C@@H](O)CN2Cc2ccc(Oc3ccccc3)cc2)O1)N1CCCCC1	-2	nt	nt	nt	nt	nt
Cc1[nH]c2ccccc2c1/C=N\NC(=O)c1ccccc1Cl	2	nt	1	nt	70*	nt
Cc1cccc(OCC(=O)Nc2ccc(N3CCCC3)cc2)c1C	1	71*	-1	-71	nt	-6
C[C@@H]1CCCCO[C@H](CN(C)S(=O)(=O)c2ccc(F)cc2)[C@H](C)CN([C@@H](C)CO)C(=O)c2cc(NC(=O)CCCN(C)C)ccc2O1	5	nt	nt	nt	-4[16.7 µM]	nt
O=C(O)c1cc(NC(=O)c2ccc([N+](=O)[O-])cc2)cc(NC(=O)c2ccc([N+](=O)[O-])cc2)c1	3	-17	0	17	17	6
Cc1nc2ccccc2nc(C)c1=NOCc1cccc(Cl)c1	-3	-7	-2	7	69*	-25
Cc1ccc(C)c(C(=O)CN2C(=O)c3ccccc3S2(=O)=O)c1	4	18	-18	-18	nt	-17
C[C@H](CO)N1C[C@H](C)[C@H](CN(C)CC2CCOCC2)Oc2ncc(C3=CCCCC3)cc2C1=O	5	nt	nt	nt	-10[16.7 µM]	nt
Cc1ccc2c(c1)[nH]c1c(N3CCN(Cc4ccccc4)CC3)ncnc12	-1	25	9	-25	63*	7
CCn1c(C(=O)OC)cc2c1ccn2-c1ccc(F)cc1	-7	78*	-4	-78	-200	1
O=C(NNC(=O)c1cc2ccccc2cc1O)NC1CCCCC1	5	115*	3	-115	-45	9
C[C@H](CO)N1C[C@H](C)[C@@H](CN(C)C(=O)NC2CCCCC2)Oc2ccc(NC(=O)C3CC3)cc2CC1=O	3	nt	nt	nt	-8[16.7 µM]	nt
NC(=O)C1CCN(c2oc(-c3ccccc3)nc2S(=O)(=O)c2ccc(Br)cc2)CC1	-6	-13	0	13	-5	1
O=C(NCC[C@@H]1CC[C@@H](NS(=O)(=O)Cc2ccccc2)[C@H](CO)O1)C1CCCC1	0	nt	nt	nt	-3[16.7 µM]	nt
C[C@@H]1CN([C@@H](C)CO)C(=O)Cc2cc(NC(=O)CCC(F)(F)F)ccc2O[C@@H]1CN(C)Cc1ccc(C(F)(F)F)cc1	1	nt	nt	nt	nt	nt
O=[N+]([O-])c1ccc(N/N=C/c2sc(N3CCOCC3)nc2-c2ccccc2)c(S(=O)(=O)Nc2ccc(Cl)cc2)c1	nt	118*	-17	-118	17	-7
CCOc1cc(CNCCO)c(Cl)cc1OCC(=O)NCCc1ccccc1	-4	-1	-1	1	-74	0

Screening results: PubChem, Broad Institute
